In data set [1] the target is T1, Acetylcholinesterase (Bos taurus, UniProt P23795).
T1 sequence (P23795 whole entry): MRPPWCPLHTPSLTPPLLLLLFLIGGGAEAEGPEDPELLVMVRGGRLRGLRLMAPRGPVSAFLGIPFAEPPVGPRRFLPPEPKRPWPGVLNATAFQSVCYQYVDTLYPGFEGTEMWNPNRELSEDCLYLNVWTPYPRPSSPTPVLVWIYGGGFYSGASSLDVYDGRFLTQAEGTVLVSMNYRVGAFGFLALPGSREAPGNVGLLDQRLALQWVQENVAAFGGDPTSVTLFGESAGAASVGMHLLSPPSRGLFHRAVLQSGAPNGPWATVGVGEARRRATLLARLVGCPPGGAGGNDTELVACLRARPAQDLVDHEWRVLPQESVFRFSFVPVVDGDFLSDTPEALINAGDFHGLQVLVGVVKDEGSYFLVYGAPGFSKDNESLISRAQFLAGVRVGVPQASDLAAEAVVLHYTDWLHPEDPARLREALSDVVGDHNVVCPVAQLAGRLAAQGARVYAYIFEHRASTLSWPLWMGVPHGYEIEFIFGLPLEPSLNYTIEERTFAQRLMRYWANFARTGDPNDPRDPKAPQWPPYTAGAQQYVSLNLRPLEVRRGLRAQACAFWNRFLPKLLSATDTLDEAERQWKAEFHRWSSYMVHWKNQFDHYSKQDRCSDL
As to the kind of experiment: Inhibitory activity towards calf serum acetylcholinesterase. An outline of the steps:
(§1)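 Modified Rappaport assay following acetylcholine chloride hydrolysis to acetic acid, with m-nitrophenol indicator in phosphate buffer at pH 7.8 and NaCl. The compound is added in DMSO, and the reaction is started with serum (human, mouse or calf). A420 is read at 25 °C at 0 and 5 min. Final inhibitor is 0.1, 0.5, 1, 5, 10, 30 and 50 µM. IC50 is interpolated from ΔE plots in the pseudolinear region.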

The target of data set [2] is Cholinesterase (Mus musculus, UniProt Q03311). As to the kind of experiment: Inhibitory activity towards mouse butyrylcholinesterase. The procedure, abridged: as §1
Sequence of Cholinesterase (Mus musculus, UniProt Q03311) (Q03311 whole entry): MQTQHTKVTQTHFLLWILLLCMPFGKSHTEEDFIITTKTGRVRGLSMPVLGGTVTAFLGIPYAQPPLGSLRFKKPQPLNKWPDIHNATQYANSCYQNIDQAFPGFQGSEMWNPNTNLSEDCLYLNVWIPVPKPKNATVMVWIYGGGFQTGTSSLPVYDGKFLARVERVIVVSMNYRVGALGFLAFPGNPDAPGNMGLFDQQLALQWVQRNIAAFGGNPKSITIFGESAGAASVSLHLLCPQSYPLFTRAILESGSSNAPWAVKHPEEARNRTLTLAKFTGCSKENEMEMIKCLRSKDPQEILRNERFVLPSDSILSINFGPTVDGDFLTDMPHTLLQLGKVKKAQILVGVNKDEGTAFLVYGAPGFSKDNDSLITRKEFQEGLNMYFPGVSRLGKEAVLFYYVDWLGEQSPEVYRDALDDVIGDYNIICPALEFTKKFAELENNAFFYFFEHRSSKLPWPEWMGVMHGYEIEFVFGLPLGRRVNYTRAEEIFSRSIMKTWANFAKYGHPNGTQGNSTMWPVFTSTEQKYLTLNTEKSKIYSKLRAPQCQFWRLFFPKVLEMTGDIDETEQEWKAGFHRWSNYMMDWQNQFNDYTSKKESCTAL
The target of data set [3] is Cholinesterase (Homo sapiens, UniProt P06276). As to the kind of experiment: Inhibitory activity towards human butyrylcholinesterase. An outline of the steps: as §1
Sequence of Cholinesterase (Homo sapiens, UniProt P06276) (P06276 whole entry): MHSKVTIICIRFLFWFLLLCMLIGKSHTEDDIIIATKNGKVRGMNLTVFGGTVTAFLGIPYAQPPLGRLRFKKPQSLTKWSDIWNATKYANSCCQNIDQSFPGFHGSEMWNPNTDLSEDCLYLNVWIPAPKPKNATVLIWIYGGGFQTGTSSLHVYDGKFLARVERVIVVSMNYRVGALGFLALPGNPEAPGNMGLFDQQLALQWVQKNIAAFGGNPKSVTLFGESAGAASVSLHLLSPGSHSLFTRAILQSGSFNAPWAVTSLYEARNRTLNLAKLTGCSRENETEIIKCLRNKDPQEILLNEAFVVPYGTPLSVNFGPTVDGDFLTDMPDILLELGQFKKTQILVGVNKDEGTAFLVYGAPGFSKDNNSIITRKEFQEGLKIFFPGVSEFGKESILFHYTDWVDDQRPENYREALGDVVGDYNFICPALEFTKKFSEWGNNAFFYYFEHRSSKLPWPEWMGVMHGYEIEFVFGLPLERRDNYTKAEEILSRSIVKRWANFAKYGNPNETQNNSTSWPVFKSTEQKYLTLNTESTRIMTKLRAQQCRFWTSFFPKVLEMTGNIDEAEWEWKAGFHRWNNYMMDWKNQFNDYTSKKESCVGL
In data set [4] the target is Acetylcholinesterase (Electrophorus electricus, UniProt O42275). Briefly: Inhibitory activity towards Electrophorus electricus acetylcholinesterase.
Sequence of Acetylcholinesterase (Electrophorus electricus, UniProt O42275) (O42275 whole entry): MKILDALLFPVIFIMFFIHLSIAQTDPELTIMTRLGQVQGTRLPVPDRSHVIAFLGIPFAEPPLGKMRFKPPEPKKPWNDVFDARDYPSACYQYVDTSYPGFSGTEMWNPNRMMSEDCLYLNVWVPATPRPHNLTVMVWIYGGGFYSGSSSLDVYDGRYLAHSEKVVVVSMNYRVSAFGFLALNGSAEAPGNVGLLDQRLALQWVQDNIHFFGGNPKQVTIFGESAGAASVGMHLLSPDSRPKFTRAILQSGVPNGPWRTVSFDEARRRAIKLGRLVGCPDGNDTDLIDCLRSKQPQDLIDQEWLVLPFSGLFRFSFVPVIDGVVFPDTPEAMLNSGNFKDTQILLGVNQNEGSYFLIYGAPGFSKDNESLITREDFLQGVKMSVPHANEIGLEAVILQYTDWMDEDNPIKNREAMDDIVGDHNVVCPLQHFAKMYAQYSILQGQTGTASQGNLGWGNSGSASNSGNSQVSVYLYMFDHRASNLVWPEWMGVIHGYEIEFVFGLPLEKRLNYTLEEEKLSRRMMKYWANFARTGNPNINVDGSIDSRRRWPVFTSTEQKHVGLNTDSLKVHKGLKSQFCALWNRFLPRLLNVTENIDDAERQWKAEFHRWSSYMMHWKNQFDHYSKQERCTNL
For data set [5], the target named is T1, Acetylcholinesterase. Briefly: Inhibitory activity towards beef erythrocytes acetylcholinesterase.
The next data set deals with L1210. Briefly: Antitumor activity tested in L1210 cells. In kind it is functional, cell-based. The settings on record: Mus musculus.
Data set [6] relates to CCRF-CEM. As to the kind of experiment: Anti-HIV-1 activity tested in human lymphocytic CEM cells. It is filed as functional, cell-based.
A further data set relates to Vero. Briefly: Anti-HSV-1 activity tested in Vero cells. The settings on record: Chlorocebus sabaeus. In kind it is functional, cell-based.
In another data set the test system is Human gammaherpesvirus 4. Briefly: Anti-EBV activity blocking EBV-DNA synthesis. In kind it is functional, organism-based.
For data set [7], the system named is CCRF-CEM. As to the kind of experiment: Anti-HIV-2 activity tested in human lymphocytic CEM cells. In kind it is functional, cell-based.
A short description of data set [8]: Half-life was determined. It is filed as ADME. The settings on record: human.

For the compound `Cc1cccc2c1OP(=O)(OC[C@@H]1C[C@H](F)[C@H](n3cnc4c(N)ncnc43)O1)OC2` (stereo not given in full), the half-inhibitory concentration (IC50) on Acetylcholinesterase [1] was greater than 50 µM; at Cholinesterase [2] it was greater than 50 µM; on Cholinesterase [3], 5 µM; on Acetylcholinesterase [4], greater than 50 µM; at Acetylcholinesterase [5], greater than 50 µM.
On Acetylcholinesterase [4], `Cc1cccc2c1O[P@@](=O)(OC[C@H]1O[C@@H](n3cc(F)c(=O)[nH]c3=O)C[C@@H]1O)OC2` showed an IC50 greater than 50 µM. This compound showed a concentration for a half-maximal effect (EC50) with L1210 of 0.04 µM.
In the case of `Cc1cccc2c1O[P@@](=O)(OC[C@@H]1C=C[C@H](n3cc(C)c(=O)[nH]c3=O)O1)OC2`, the 50% inhibitory concentration (IC50) on Acetylcholinesterase [1], on Cholinesterase [2], on Cholinesterase [3], on Acetylcholinesterase [4] and against Acetylcholinesterase [5] was greater than 50 µM in each case. A half-maximal response in the data set on CCRF-CEM [6] (EC50) required 0.08 µM.
Take `Cc1cccc2c1OP(=O)(OC[C@H](CO)OCn1cnc3c(O)nc(N)nc31)OC2` (stereo not given in full): the 50% inhibitory concentration (IC50) on Cholinesterase [3] and on Acetylcholinesterase [4] was greater than 50 µM each time. The compound also showed an EC50 in the data set with Vero of 3.3 µM.
With `Cc1cccc2c1OP(=O)(OC[C@H]1O[C@@H](N3CC(/C=C/Br)C(=O)NC3=O)C[C@@H]1O)OC2` (stereo not given in full), the half-maximal effective concentration (EC50) in the data set on Human gammaherpesvirus 4 amounted to 4.1 µM. Moreover, the IC50 at Cholinesterase [3] and against Acetylcholinesterase [4] was greater than 50 µM throughout.
With `Cc1cccc2c1OP(=O)(OC[C@H]1O[C@@H](n3cc(F)c(=O)[nH]c3=O)C[C@@H]1O)OC2` (stereo not given in full), the IC50 against Cholinesterase [3] was greater than 50 µM; against Acetylcholinesterase [4] it was greater than 50 µM; in the data set with L1210, 0.04 µM.
Turning to `Cc1cccc2c1OP(=O)(OCC(CO)CCn1cnc3c(O)nc(N)nc31)OC2` (stereo not given), the IC50 against Cholinesterase [3] and against Acetylcholinesterase [4] was greater than 50 µM in each case. A half-maximal effect in the data set with Vero (EC50) was put at 17.7 µM.
In the case of `Cc1cn(C2C=CC(COP3(=O)OCc4cccc(CCC(=O)OC(C)(C)C)c4O3)O2)c(=O)[nH]c1=O` (stereo not given), the concentration for half-maximal inhibition (IC50) against Cholinesterase [3] is 3.4 µM; against Acetylcholinesterase [4], greater than 50 µM. This compound also returned an EC50 with CCRF-CEM [7] of 0.33 µM.
Regarding `Cc1cccc2c1OP(=O)(OCC1C=CC(n3cnc4c(N)ncnc43)O1)OC2` (stereo not given), the IC50 is greater than 50 µM at Acetylcholinesterase [1]; 10.5 µM against Cholinesterase [2]; 1.2 µM on Cholinesterase [3]; greater than 50 µM against Acetylcholinesterase [4]; greater than 50 µM on Acetylcholinesterase [5]. This compound also returned an EC50 in the data set with CCRF-CEM [6] of 0.065 µM.
For `Cc1cccc2c1O[P@@](=O)(OC[C@@H](CO)OCn1cnc3c(O)nc(N)nc31)OC2`, the response with Human gammaherpesvirus 4 was half-maximal at 3.29 µM (EC50). In addition, the half-maximal inhibitory concentration (IC50) against Cholinesterase [3] and at Acetylcholinesterase [4] was greater than 50 µM in each case.
`Cc1cccc2c1OP(=O)(OCC1CCC(n3cnc4c(N)ncnc43)O1)OC2` (stereo not given): the IC50 against Acetylcholinesterase [1] was greater than 50 µM; against Cholinesterase [2], 2.35 µM; against Cholinesterase [3], 0.91 µM; on Acetylcholinesterase [4] it was greater than 50 µM; against Acetylcholinesterase [5], greater than 50 µM. This compound also displayed an EC50 with CCRF-CEM [6] of 0.047 µM.
`Cc1cccc2c1OP(=O)(OCCOCn1cnc3c(O)nc(N)nc31)OC2` (stereo not given): the IC50 against Cholinesterase [3] and on Acetylcholinesterase [4] was greater than 50 µM throughout. In the data set with Vero, the concentration for a half-maximal effect (EC50) was found to be 0.15 µM.
With `Cc1cn(C2C=CC(COP3(=O)OCc4c(F)c(C(C)(C)C)cc(C(C)(C)C)c4O3)O2)c(=O)[nH]c1=O` (stereo not given), the IC50 against Cholinesterase [3] was 48 µM; at Acetylcholinesterase [4], greater than 50 µM. Moreover, in data set [8], the half-life was 6.2 h. In the data set on CCRF-CEM [6], this compound displayed an EC50 of 0.16 µM.
In the case of `Cc1cccc2c1OP(=O)(OCC1OC(n3cc(C)c(=O)[nH]c3=O)CC1N=[N+]=[N-])OC2` (stereo not given), the IC50 against Acetylcholinesterase [1] was greater than 50 µM; against Cholinesterase [2], greater than 50 µM; at Cholinesterase [3] it was 40 µM; on Acetylcholinesterase [4], greater than 50 µM; at Acetylcholinesterase [5], greater than 50 µM. The compound further showed an EC50 with CCRF-CEM [6] of 0.006 µM.
`Cc1cccc2c1O[P@](=O)(OC[C@H]1OC(n3cc(F)c(=O)[nH]c3=O)C[C@@H]1O)OC2` (single isomer, unassigned): the IC50 against Cholinesterase [3] and on Acetylcholinesterase [4] was greater than 50 µM in each case. In the data set on L1210, this compound registered an EC50 of 0.044 µM.
As to `Cc1cccc2c1O[P@](=O)(OC[C@@H]1C=CC(n3cc(C)c(=O)[nH]c3=O)O1)OC2` (single isomer, unassigned), the 50% inhibitory concentration (IC50) was greater than 50 µM on Acetylcholinesterase [1]; no less than 5 µM on Cholinesterase [2]; 0.24 µM against Cholinesterase [3]; greater than 50 µM at Acetylcholinesterase [4]; greater than 50 µM against Acetylcholinesterase [5]. The same compound gave a concentration for a half-maximal effect (EC50) with CCRF-CEM [6] of 0.42 µM.

Values taken from ChEMBL document CHEMBL1148460, “Interaction of cycloSal-pronucleotides with cholinesterases from different origins. A structure-activity relationship” (J Med Chem, 2004).
